ChEMBL document CHEMBL1123812, “Pyrroloisoquinoline antidepressants. 2. In-depth exploration of structure-activity relationships” (J Med Chem, 1987)
Activity calls are given as the source filed them.

What was measured:
[1] = molecular target: D(1A) dopamine receptor (Rattus norvegicus) (UniProt P18901); experiment: Binding affinity towards Dopamine receptor D1 at 1.0 uM concentration
Method in brief: (§1)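 Rat brain crude synaptic membranes in 20 mM NaHEPES pH 7.5. Ligands: α1 cortex […] 0.4 nM, nonspecific with (-)-NE 100 μM, 30 min at 25 °C. […] D2 striatum [3H]spiperone 0.05 nM with (+)-butaclamol 1 μM, 45 min at 37 °C. S1 cortex [3H]5-HT 1 nM plus glutathione and MgCl2, with 5-HT 10 μM, 20 min at 37 °C. […] Samples filtered on GF/B and counted.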

[2] = molecular target: D(2) dopamine receptor (Rattus norvegicus) (UniProt P61169); experiment: Binding affinity towards dopamine receptor D2 at 1.0 uM concentration; method in brief: as §1
Rattus norvegicus = species on record: Rattus norvegicus; experiment: Inhibition of GABA uptake at 1 uM concentration.; type: functional
[3] = molecular target: Serotonin 2 (5-HT2) receptor (Rattus norvegicus) (UniProt P30994+P08909+P14842); experiment: Binding affinity towards 5-hydroxytryptamine 2 receptor at 1.0 uM concentration; type: protein assay; method in brief: as §1
Mus musculus [4] = species on record: Mus musculus; experiment: Antagonism of tetrabenazine (TBZ)-induced depression in mice measured for ptosis; type: functional
Method in brief: (§2)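 Nonfasted male Swiss Webster mice, 18–24 g, ten per dose level and in saline controls. Test compound given ip 30 min before tetrabenazine 32 mg/kg ip; dose expressed as free base. Motor activity and ptosis scored. Control response ≤90% corrected by Abbott's formula.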

Mus musculus [5] = species on record: Mus musculus; experiment: Antagonism of tetrabenazine (TBZ)-induced depression measured in mice by motor activity; type: functional; method in brief: as §2
Mus musculus [6] = species on record: Mus musculus; experiment: Gross behavioral effects ascertained in mice; S indicates significant stimulant properties.; type: functional, organism-based
Method in brief: (§3)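 Male Swiss Webster mice, 18–24 g, three per dose, given ip doses of 1, 3, 10, 30, 100 and 300 mg/kg. Observed for gross behavior and held for 4 days. Scored as weak (W), stimulant (S), depressant (D) or convulsant (C).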

[7] = molecular target: Muscarinic acetylcholine receptor (Rattus norvegicus) (UniProt P08482+P08483+P08485+P08911+P10980); experiment: Binding affinity towards Muscarinic acetylcholine receptor at 1.0 uM concentration; type: protein assay
[8] = molecular target: Serotonin 1 (5-HT1) receptor (Rattus norvegicus, UniProt P28564+P30940+P19327+P28565); experiment: Binding affinity towards serotonin S1 receptor; type: protein assay; method in brief: as §1
[9] = molecular target: Sodium-dependent dopamine transporter (Rattus norvegicus, UniProt P23977); experiment: Inhibition of the uptake of tritiated dopamine (DA) in rat synaptosomes; type: subcellular, Brain
[10] = molecular target: Norepinephrine transporter (Rattus norvegicus, UniProt Q9WTR4); experiment: Inhibition of uptake of tritiated norepinephrine (NE) in rat synaptosomes; type: subcellular, Brain
[11] = molecular target: T1, Adrenergic receptor alpha-2 (Rattus norvegicus, UniProt P22086+P19328+P22909); experiment: Binding affinity towards alpha-2 adrenergic receptor; type: protein assay
T1 sequence (P22086 whole entry): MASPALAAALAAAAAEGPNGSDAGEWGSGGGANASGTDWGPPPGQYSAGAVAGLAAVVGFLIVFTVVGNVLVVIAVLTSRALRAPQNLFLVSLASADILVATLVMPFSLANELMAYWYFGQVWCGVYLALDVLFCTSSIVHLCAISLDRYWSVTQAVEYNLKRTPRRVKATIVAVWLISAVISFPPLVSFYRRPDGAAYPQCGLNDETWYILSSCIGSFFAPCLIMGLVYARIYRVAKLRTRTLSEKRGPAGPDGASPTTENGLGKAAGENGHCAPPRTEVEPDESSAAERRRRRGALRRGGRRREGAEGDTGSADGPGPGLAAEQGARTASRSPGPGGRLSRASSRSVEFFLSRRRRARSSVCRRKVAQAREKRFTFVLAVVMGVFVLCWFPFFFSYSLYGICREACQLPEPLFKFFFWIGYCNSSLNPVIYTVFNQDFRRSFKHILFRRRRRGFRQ
T1 sequence (P19328 whole entry): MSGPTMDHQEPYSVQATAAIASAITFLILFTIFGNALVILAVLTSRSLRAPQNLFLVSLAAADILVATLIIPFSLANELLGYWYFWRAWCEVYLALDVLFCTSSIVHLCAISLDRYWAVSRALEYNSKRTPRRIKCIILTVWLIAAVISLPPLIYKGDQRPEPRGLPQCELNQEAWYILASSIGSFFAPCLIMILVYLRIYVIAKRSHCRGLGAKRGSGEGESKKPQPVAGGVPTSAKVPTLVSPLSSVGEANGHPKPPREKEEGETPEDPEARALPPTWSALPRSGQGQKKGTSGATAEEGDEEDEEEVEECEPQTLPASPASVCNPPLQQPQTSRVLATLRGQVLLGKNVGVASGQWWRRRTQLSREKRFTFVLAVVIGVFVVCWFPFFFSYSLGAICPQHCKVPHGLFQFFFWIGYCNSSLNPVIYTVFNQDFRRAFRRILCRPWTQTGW
T1 sequence (P22909 whole entry): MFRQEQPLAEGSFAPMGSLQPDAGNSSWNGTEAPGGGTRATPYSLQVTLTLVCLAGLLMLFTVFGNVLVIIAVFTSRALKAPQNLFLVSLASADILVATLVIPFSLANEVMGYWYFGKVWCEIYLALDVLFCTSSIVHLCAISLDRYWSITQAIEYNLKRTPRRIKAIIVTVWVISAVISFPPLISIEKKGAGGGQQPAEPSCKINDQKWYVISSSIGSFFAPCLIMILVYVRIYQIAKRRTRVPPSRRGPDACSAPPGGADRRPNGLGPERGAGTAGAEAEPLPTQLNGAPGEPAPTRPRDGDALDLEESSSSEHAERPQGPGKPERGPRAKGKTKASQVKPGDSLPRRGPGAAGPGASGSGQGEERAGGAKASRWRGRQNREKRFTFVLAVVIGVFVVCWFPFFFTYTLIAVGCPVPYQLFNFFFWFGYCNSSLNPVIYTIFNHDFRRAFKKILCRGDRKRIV

[12] = molecular target: Adrenergic receptor alpha-1 (Rattus norvegicus) (UniProt P15823+P23944+P43140); experiment: Binding affinity towards alpha-1 adrenergic receptor at 1.0 uM concentration; type: protein assay; method in brief: as §1
[13] = molecular target: Serotonin 1 (5-HT1) receptor (Rattus norvegicus) (UniProt P28564+P30940+P19327+P28565); experiment: Binding affinity towards serotonin S1 receptor at 1.0 uM; type: protein assay; method in brief: as §1
Mus musculus [14] = experiment: Ability to antagonise intraperitoneal dose; inactive (<10% antagonism) at 30 mgjkg is represented as I-30.; type: functional, organism-based; method in brief: as §2
Mus musculus [15] = species on record: Mus musculus; experiment: Gross behavioral effects ascertained in mice; W indicates weak stimulant or depressant activity of little significance.; type: functional, organism-based; method in brief: as §3
[16] = molecular target: Sodium-dependent dopamine transporter (Rattus norvegicus) (UniProt P23977); experiment: Ability to inhibit the uptake of [3H]dopamine (DA) 0.1 uM concentration at rat brain synaptosomes; type: functional, subcellular
Method in brief: (§4)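 Male Wistar rat brain synaptosomes (P2 fraction): hypothalamus for NE, striatum for DA, cerebral cortex for 5-HT. Buffer is Tris- or HEPES-buffered salt medium with glucose, ascorbate and nialamide, pH 7.4 at 37 °C. Preincubated 10 min at 37 °C with compound. Uptake started with [3H]NE 100–300 nM, [3H]DA 50–300 nM or [3H]5-HT 100–200 nM, incubated 3 min (DA) or 6–10 min (NE, 5-HT). Blanks held on ice. Filtered, counted by scintillation.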

[17] = molecular target: Norepinephrine transporter (Rattus norvegicus) (UniProt Q9WTR4); experiment: Ability to inhibit the uptake of [3H]norepinephrine (NE) 0.1 uM concentration at rat brain synaptosomes; type: functional, subcellular; method in brief: as §4
[18] = molecular target: Sodium-dependent serotonin transporter (Rattus norvegicus) (UniProt P31652); experiment: Ability to inhibit the uptake of [3H]- serotonin(5-HT) 0.1 uM concentration at rat brain synaptosomes; type: functional, subcellular; method in brief: as §4
Mus musculus [19] = species on record: Mus musculus; experiment: Gross behavioral effects ascertained in mice; W/C indicates weak stimulant or depressant activity of little significance/ overt convulsant; type: functional, organism-based
Method in brief: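 Male Swiss Webster albino mice, 18–24 g, three per dose, given ip 1, 3, 10, 30, 100 and 300 mg/kg. Gross behaviour observed and held 4 days. Estimated LD50 range from lethality count on day 4. Scored as weak stimulant/depressant, significant stimulant, significant depressant or overt convulsant.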

D(2) dopamine receptor = D(2) dopamine receptor (Rattus norvegicus, UniProt P61169); experiment: Binding affinity towards Dopamine receptor D2
[20] = molecular target: T2, Adrenergic receptor alpha-1 (Rattus norvegicus, UniProt P15823+P23944+P43140); experiment: Binding affinity towards alpha-1 adrenergic receptor; type: protein assay
T2 sequence (P15823 whole entry): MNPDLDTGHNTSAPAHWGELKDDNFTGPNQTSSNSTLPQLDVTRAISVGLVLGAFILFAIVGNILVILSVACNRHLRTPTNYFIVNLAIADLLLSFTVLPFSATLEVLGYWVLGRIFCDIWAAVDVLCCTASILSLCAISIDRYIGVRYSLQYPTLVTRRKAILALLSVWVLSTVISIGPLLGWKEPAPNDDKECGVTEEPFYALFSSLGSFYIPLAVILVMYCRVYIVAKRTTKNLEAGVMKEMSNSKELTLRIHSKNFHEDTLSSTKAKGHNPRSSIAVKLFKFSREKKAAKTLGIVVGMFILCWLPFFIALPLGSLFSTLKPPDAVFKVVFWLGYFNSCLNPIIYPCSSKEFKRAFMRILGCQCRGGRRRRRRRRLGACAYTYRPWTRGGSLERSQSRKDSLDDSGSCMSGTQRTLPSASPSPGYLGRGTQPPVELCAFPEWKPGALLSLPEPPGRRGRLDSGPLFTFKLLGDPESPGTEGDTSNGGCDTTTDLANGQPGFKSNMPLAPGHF
T2 sequence (P23944 whole entry): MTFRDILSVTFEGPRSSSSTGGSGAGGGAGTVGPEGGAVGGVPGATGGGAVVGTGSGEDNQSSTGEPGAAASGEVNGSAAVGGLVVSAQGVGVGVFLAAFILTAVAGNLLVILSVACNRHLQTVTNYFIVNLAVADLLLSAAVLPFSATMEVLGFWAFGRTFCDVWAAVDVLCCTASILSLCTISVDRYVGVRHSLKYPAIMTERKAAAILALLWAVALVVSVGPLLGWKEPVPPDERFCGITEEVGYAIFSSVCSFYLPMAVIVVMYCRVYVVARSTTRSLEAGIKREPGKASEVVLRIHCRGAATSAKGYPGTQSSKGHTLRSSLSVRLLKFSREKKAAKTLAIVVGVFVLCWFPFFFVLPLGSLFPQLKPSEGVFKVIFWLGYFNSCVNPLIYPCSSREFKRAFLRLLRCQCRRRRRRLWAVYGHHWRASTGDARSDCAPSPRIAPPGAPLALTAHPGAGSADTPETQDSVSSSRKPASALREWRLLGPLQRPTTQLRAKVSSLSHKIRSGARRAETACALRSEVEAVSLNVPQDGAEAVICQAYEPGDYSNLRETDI
T2 sequence (P43140 whole entry): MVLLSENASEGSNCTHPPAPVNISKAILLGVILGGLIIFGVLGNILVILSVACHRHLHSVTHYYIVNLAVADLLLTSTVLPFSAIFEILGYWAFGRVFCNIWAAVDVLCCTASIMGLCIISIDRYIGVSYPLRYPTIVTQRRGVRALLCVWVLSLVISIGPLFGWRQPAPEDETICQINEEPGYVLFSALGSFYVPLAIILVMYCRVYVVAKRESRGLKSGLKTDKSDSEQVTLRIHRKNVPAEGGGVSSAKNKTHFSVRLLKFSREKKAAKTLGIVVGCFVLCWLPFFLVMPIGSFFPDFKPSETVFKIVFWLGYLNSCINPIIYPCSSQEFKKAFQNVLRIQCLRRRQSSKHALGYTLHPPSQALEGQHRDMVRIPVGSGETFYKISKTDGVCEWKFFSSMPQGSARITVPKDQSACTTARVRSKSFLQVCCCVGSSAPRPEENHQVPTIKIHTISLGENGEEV

Sequence of D(2) dopamine receptor (Rattus norvegicus) (P61169 whole entry): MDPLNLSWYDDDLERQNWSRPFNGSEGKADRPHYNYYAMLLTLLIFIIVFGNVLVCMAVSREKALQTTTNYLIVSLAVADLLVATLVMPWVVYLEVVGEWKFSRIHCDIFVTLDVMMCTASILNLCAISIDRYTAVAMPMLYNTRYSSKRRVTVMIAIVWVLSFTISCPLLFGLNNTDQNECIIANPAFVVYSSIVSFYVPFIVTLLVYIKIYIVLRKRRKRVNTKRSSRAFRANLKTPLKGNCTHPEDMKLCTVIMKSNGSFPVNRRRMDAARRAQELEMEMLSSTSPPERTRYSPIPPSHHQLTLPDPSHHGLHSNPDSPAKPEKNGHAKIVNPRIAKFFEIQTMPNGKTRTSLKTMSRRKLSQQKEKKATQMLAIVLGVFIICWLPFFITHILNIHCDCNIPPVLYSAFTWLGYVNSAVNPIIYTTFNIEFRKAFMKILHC
Sequence of Sodium-dependent serotonin transporter (Rattus norvegicus) (P31652 whole entry): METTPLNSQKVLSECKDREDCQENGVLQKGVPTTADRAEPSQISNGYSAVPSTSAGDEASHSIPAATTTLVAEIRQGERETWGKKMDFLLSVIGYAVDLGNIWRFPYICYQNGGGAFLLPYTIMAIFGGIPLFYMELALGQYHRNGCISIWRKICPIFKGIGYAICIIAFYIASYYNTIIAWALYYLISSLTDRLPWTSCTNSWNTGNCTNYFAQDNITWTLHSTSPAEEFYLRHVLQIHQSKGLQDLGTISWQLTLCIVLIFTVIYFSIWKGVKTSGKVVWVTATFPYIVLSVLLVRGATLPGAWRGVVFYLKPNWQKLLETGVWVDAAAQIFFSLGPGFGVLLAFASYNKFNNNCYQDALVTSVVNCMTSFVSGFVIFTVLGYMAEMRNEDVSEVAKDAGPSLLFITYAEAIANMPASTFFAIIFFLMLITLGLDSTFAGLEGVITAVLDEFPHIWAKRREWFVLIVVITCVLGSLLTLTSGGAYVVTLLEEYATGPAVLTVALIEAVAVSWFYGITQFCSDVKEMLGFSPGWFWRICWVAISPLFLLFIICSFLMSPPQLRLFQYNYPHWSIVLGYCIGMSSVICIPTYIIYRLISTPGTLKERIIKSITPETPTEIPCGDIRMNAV
Sequence of Sodium-dependent dopamine transporter (Rattus norvegicus) (P23977 whole entry): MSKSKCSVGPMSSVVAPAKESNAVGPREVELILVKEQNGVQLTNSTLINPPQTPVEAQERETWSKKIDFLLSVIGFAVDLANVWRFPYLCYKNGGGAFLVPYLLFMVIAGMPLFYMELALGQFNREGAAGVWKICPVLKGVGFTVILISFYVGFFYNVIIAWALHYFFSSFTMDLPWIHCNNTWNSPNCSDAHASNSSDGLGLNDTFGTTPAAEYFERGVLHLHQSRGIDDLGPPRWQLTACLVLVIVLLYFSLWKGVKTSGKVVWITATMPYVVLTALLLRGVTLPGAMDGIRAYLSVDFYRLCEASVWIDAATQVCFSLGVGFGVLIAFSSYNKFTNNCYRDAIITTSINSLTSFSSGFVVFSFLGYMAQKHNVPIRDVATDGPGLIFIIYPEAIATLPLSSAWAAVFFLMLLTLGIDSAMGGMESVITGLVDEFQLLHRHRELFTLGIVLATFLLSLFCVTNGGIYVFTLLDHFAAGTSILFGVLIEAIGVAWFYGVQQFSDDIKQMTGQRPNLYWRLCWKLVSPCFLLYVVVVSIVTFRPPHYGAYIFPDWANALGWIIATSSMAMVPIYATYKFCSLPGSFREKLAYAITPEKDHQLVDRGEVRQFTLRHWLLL
Sequence of Norepinephrine transporter (Rattus norvegicus) (Q9WTR4 as listed by the source): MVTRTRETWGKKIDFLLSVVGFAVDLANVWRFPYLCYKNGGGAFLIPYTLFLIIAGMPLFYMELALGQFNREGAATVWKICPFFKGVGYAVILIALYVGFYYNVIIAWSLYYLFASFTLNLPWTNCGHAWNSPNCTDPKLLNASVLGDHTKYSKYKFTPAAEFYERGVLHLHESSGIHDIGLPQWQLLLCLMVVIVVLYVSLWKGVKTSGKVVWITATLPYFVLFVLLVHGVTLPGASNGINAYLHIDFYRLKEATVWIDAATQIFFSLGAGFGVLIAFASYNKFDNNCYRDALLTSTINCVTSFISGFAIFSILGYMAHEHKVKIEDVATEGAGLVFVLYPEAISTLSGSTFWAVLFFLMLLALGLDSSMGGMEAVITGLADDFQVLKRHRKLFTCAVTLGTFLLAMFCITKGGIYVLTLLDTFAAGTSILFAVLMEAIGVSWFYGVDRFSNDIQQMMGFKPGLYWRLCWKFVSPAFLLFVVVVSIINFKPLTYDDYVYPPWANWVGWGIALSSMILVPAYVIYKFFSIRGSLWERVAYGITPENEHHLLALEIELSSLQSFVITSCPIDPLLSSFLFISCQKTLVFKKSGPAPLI
Sequence of Sodium-dependent dopamine transporter (P23977 whole entry): as the sequence (P23977 whole entry) above
Sequence of Norepinephrine transporter (Q9WTR4 whole entry): as the sequence (Q9WTR4 as listed by the source) above
Sequence of D(1A) dopamine receptor (Rattus norvegicus) (P18901 whole entry): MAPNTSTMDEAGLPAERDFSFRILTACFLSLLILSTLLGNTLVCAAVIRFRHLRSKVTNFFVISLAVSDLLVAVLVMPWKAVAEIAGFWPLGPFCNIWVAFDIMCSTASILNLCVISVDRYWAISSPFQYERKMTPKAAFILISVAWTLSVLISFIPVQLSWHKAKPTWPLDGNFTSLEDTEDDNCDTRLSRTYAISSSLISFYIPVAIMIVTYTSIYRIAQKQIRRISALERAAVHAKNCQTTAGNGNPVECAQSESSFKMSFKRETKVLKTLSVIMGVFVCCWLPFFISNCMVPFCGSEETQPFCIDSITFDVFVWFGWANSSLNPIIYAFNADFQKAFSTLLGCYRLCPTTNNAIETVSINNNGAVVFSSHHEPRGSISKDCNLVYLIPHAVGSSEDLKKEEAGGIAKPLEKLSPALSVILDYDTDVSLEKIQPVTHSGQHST
Sequence of D(2) dopamine receptor (P61169 whole entry): as the sequence (P61169 whole entry) above
Sequence of Serotonin 2 (5-HT2) receptor (Rattus norvegicus) (P08909 whole entry, looked up): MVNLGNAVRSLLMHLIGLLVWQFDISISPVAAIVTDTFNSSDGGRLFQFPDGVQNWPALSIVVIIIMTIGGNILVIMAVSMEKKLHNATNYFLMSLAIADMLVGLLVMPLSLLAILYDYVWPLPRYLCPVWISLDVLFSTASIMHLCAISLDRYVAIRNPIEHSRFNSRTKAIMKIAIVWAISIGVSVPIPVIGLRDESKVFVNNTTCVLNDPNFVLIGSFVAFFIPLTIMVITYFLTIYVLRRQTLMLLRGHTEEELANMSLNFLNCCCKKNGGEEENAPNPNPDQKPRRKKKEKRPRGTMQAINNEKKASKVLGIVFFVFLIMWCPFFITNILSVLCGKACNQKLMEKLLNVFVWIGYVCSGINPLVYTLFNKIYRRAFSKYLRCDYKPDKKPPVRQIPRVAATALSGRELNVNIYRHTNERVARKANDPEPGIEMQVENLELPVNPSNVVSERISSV
Sequence of Serotonin 2 (5-HT2) receptor (Rattus norvegicus) (P14842 whole entry, looked up): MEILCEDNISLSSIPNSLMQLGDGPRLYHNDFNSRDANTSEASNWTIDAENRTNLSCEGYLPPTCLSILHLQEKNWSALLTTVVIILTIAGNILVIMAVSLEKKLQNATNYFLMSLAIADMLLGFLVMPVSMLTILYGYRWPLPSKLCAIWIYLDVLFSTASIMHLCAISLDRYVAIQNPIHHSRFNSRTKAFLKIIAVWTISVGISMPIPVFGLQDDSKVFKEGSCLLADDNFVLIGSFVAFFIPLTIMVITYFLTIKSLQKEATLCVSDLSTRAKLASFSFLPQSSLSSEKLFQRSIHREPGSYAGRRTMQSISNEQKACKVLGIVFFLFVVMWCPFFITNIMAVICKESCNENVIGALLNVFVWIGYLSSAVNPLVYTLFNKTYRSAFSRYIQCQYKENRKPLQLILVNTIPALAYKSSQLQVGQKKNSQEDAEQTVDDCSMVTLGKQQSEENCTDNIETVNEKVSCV
Sequence of Serotonin 2 (5-HT2) receptor (Rattus norvegicus) (P30994 whole entry, looked up): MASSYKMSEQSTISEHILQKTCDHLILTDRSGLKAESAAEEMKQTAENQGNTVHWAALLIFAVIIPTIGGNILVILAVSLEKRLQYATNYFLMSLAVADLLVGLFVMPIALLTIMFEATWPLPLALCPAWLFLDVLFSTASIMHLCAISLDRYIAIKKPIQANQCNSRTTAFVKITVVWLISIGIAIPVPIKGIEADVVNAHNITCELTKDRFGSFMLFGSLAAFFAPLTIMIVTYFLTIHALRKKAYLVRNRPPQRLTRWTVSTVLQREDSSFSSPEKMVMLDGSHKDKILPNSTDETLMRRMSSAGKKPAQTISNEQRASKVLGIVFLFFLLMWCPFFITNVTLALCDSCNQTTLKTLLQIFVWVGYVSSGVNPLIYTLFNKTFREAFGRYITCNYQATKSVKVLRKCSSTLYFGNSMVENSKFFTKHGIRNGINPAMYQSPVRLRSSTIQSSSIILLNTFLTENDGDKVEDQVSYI

## CSc1ccc([C@@H]2CN3CCC[C@@H]3c3ccccc32)cc1 (stereo in doubt; 48b)
[1]
  inhibition: 24%
[2]
  inhibition: 4%
Rattus norvegicus
  inhibition: 10%

## Clc1ccc([C@@H]2CN3CCC[C@@H]3c3ccccc32)cc1Cl
[3]
  inhibition: 24%
[2]
  inhibition: 37%
Mus musculus [4]; Mus musculus, read-out: ED50
  ED50: 0.14 mg/kg
Mus musculus [5]; Mus musculus, read-out: ED50
  ED50: 0.39 mg/kg
Mus musculus [6]
  behavior: Stimulant
[7]
  inhibition: 9%
[8]
  Ki: 465 nM
[9]
  Ki: 0.99 nM
[10]
  Ki: 0.68 nM
[11]
  Ki: 990 nM
[12]
  inhibition: 33%

## CN(C)CCCN1c2ccccc2CCc2ccccc21 [IMIPRAMINE]
[2]
  inhibition: 63%
Mus musculus [4]; Mus musculus, read-out: ED50
  ED50: 0.78 mg/kg
[13]
  inhibition: 15%
[11]
  Ki: 4900 nM

## C[C@H]1[C@@H](c2ccccc2)c2ccccc2[C@@H]2CCCN21
Mus musculus [14]
  ED50: inactive
Mus musculus [5]; Mus musculus, read-out: ED50
  ED50: > 60 mg/kg
Mus musculus [15]
  behavior: Weak
[16]
  inhibition: 3%
[17]
  inhibition: 0%
[18]
  inhibition: 3%

## c1ccc([C@@]23CCCN2CCc2ccccc23)cc1
Mus musculus [14]
  ED50: inactive
Mus musculus [5]; Mus musculus, read-out: ED50
  ED50: > 60 mg/kg
Mus musculus [19]
  behavior: Weak/Overt convulsant
[16]
  inhibition: 0%
[17]
  inhibition: 4%
[18]
  inhibition: 4%

## c1ccc([C@@H]2CN3CCC[C@@H]3c3ccccc32)cc1 (stereo in doubt; 7b)
D(2) dopamine receptor
  Ki: 875 nM
Mus musculus [4]
  ED50: 0.07 mg/kg
Mus musculus [5]
  ED50: 0.34 mg/kg
[8]
  Ki: > 10000 nM
[11]
  Ki: 750 nM
[20]
  Ki: 172 nM
